Laboratory results reported in ChEMBL document CHEMBL2311408, “Inhibition of norovirus 3CL protease by bisulfite adducts of transition state inhibitors” (Bioorg Med Chem Lett, 2013).

Columns and labels:
[1] = Cytotoxicity against human HG23 cells up to 320 uM; type: cell-based
[2] = test system: Norovirus; experiment: Antiviral activity against Norovirus infected in human HG23 cells; type: functional; settings: read-out: ED50 (the source's name)
Outline: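 Norovirus replicon-bearing cells, with inhibition of viral replication reported as ED50 in μM.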

[3] = Inhibition of Norovirus recombinant 3CL protease using Edans-EPDFHLQGPEDLAK-Dabcyl as substrate for 30 mins by fluorometry
[4] = Aqueous stability of the compound assessed as compound hydration in DMSO/water after 5 mins by Mass spectrometry; type: physicochemical
Outline: (§1)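 The bisulfite adduct was placed in water. The species present (intact bisulfite adduct or hydrated aldehyde) were examined after 5 min of exposure and again after 24 h.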

[5] = Aqueous stability of the compound in DMSO/water after 24 hrs by Mass spectrometry; type: physicochemical; outline: as §1
[6] = Stability of the compound in buffer solution at pH 7.4 assessed as formation of aldehyde form of compound within 1 hr; type: physicochemical; settings: pH 7.4, 1 h
Outline: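 The bisulfite adduct was placed in buffer solution at pH 7.4. Over about one hour, it was followed for dissociation to the free aldehyde and for hydration of that aldehyde.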

Compound	Activity [1]	EC50 [2] [nM]	IC50 [3] [nM]	Stability [4]	Stability [5]	Stability [6]
CC(C)C[C@H](NC(=O)OCc1ccc(F)cc1)C(=O)N[C@H](C=O)CC1CCNC1=O (stereo partly specified)	Non-toxic	500	1800	–	–	–
CCOC(=O)N[C@@H](C)C(=O)N[C@@H](CC1CCNC1=O)C(O)(C(=O)NC1CC1)S(=O)(=O)[O-].[Na+] (stereo partly specified)	Non-toxic	800	5300	–	–	–
CCC[C@H](NC(=O)OCc1ccccc1)C(=O)N[C@@H](CC1CCNC1=O)C(O)S(=O)(=O)[O-].[Na+] (stereo partly specified)	Non-toxic	1500	–	–	–	–
CC(C)C[C@H](NC(=O)OCCC1CCCCC1)C(=O)N[C@H](C=O)CC1CCNC1=O (stereo partly specified)	Toxic	300	600	–	–	–
CC(C)C[C@H](NC(=O)OCc1ccccc1)C(=O)N[C@H](C=O)CC1CCNC1=O (stereo partly specified)	Non-toxic	200	600	Unstable	–	–
CC(C)C[C@H](NC(=O)OCCC1CCCCC1)C(=O)N[C@@H](CC1CCNC1=O)C(O)S(=O)(=O)[O-].[Na+] (stereo partly specified)	Toxic	300	–	–	–	–
CC(C)C[C@H](NC(=O)OCCc1ccccc1)C(=O)N[C@@H](CC1CCNC1=O)C(O)S(=O)(=O)[O-].[Na+] (stereo partly specified)	Non-toxic	1000	–	–	–	–
CCC[C@H](NC(=O)OCc1ccccc1)C(=O)N[C@H](C=O)CC1CCNC1=O (stereo partly specified)	Non-toxic	2300	6100	–	–	–
CC(C)C[C@H](NC(=O)OCc1cccc(F)c1)C(=O)N[C@@H](CC1CCNC1=O)C(O)S(=O)(=O)[O-].[Na+] (stereo partly specified)	Non-toxic	200	–	–	–	–
CC(C)C[C@H](NC(=O)OCCc1ccccc1)C(=O)N[C@H](C=O)CC1CCNC1=O (stereo partly specified)	Non-toxic	1100	1900	–	–	–
CC(C)C[C@H](NC(=O)OCc1ccccc1)C(=O)N[C@@H](CC1CCNC1=O)C(O)S(=O)(=O)[O-].[Na+] (stereo partly specified)	Non-toxic	300	–	–	Stable	Stable
CCCC[C@H](NC(=O)OCc1ccccc1)C(=O)N[C@@H](CC1CCNC1=O)C(O)S(=O)(=O)[O-].[Na+] (stereo partly specified)	Non-toxic	1300	–	–	–	–
CC(C)C[C@H](NC(=O)OCc1cccc(F)c1)C(=O)N[C@H](C=O)CC1CCNC1=O (stereo partly specified)	Non-toxic	300	700	–	–	–
O=C[C@H](CC1CCNC1=O)NC(=O)[C@H](CC1CCCCC1)NC(=O)OCc1ccccc1 (stereo partly specified)	Non-toxic	50	500	–	–	–
O=C(N[C@@H](CC1CCCCC1)C(=O)N[C@@H](CC1CCNC1=O)C(O)S(=O)(=O)[O-])OCc1ccccc1.[Na+] (stereo partly specified)	Non-toxic	60	–	–	–	–
O=C(N[C@@H](Cc1ccccc1)C(=O)N[C@@H](CC1CCNC1=O)C(O)S(=O)(=O)[O-])OCc1ccccc1.[Na+] (stereo partly specified)	Non-toxic	1100	–	–	–	–
CC(C)C[C@H](NC(=O)OCc1ccc(F)cc1)C(=O)N[C@@H](CC1CCNC1=O)C(O)S(=O)(=O)[O-].[Na+] (stereo partly specified)	Non-toxic	400	–	–	–	–
CCCC[C@H](NC(=O)OCc1ccccc1)C(=O)N[C@H](C=O)CC1CCNC1=O (stereo partly specified)	Non-toxic	1200	4500	–	–	–
O=C[C@H](CC1CCNC1=O)NC(=O)[C@H](Cc1ccccc1)NC(=O)OCc1ccccc1 (stereo partly specified)	Non-toxic	1800	5100	–	–	–
